Reference: ChEMBL document CHEMBL4837219, “Chemical modification of NSC12 leads to a specific FGF-trap with antitumor activity in multiple myeloma” (Eur J Med Chem, 2021)
The source made the active and inactive calls. No cut-off for these calls is given here.

Columns and labels:
[1] = Drug metabolism in NOD-SCID mouse plasma assessed as (1R)-4,4,4-trifluoro-1-((3S,10R,13S,17S)-3-hydroxy-10,13-dimethyl-2,3,4,7,8,9,10,11,12,13,14,15,16,17-tetradecahydro-1H-cyclopenta[a]phenanthren-17-yl)-3-(trifluoromethyl)butane-1,3-diol formation at 7.5 mg/kg, ip measured after 90 mins by HPLC-MS/MS analysis; format: ADME, organism-based; conditions: in vivo, 1.5 h
[2] = biological target: Estrogen receptor beta (Homo sapiens) (UniProt Q92731); experiment: Displacement of [3H]estradiol from human full length recombinant ERbeta expressed in baculovirus-infected Sf9 cells at 5 uM incubated for 120 mins by radiometric scintillation counting analysis
Sequence of Estrogen receptor beta (Homo sapiens) (Q92731 whole entry): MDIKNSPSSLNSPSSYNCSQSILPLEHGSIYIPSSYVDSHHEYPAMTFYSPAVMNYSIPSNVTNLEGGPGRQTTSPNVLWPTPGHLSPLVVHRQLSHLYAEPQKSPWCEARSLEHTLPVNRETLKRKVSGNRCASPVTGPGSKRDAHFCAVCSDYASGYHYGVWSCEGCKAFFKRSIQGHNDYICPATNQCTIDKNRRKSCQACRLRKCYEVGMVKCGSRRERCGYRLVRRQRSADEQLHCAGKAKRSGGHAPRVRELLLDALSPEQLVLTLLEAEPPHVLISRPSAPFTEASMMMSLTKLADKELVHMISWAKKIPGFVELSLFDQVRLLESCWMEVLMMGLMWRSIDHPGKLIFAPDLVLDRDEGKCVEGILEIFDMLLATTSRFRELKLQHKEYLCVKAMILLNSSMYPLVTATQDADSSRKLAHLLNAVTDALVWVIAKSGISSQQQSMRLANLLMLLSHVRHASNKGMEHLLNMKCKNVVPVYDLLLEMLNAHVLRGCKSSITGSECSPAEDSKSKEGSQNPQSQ
Procedure, shortened: (§1)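 Radioligand competition binding to human ERα or ERβ, run as an outsourced panel assay. Readout is % inhibition of specific [3H]estradiol binding at 5.0 and 50 µM compound. Run in duplicate, and the mean of the duplicates is reported.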

[3] = tested on: KMS-11; experiment: Antiproliferative activity against human KMS-11 cells assessed as reduction in cell viability incubated for 48 hrs by propidium iodide staining-based flow cytometric analysis; format: functional; conditions: KMS-11, 48 h
Procedure, shortened: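 KMS-11 cells (maintained in RPMI1640 with 10% heat-inactivated FBS and 2.0 mM glutamine) exposed to increasing concentrations of compound for 48 h. Viable PI-negative cells counted by flow cytometry using the analyzer's absolute counting function. IC50 is the concentration giving 50% inhibition of proliferation, taken as the mean of at least 2 experiments run in triplicate.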

[4] = biological target: Estrogen receptor beta (Homo sapiens) (UniProt Q92731); experiment: Displacement of [3H]estradiol from human full length recombinant ERbeta expressed in baculovirus-infected Sf9 cells at 50 uM incubated for 120 mins by radiometric scintillation counting analysis; procedure, shortened: as §1
[5] = tested on: RPMI-8226; experiment: Trapping activity at FGF in human RPMI-8226 cells assessed as inhibition of FGFR3 phosphorylation at 6 uM measured after 6 hrs by westernblot analysis; format: cell-based
Procedure, shortened: (§2)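 Cells cultured in RPMI1640 with 10% FBS and 2.0 mM glutamine, then treated 6 h with 6 µM compound. Washed in cold PBS and lysed in NP-40 buffer (20 mM Tris-HCl pH 8, 1 mM orthovanadate, protease inhibitors). Bradford used to normalize protein. Blots probed for phospho-FGFR3 (Y724), with β-actin or α-tubulin as loading control; percent inhibition read by densitometry.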

[6] = tested on: U-266; experiment: Trapping activity at FGF in human U-266 cells assessed as inhibition of FGFR3 phosphorylation at 6 uM measured after 6 hrs by westernblot analysis; format: cell-based; procedure, shortened: as §2
[7] = tested on: KMS-11; experiment: Trapping activity at FGF in human KMS-11 cells assessed as inhibition of FGFR3 phosphorylation at 6 uM measured after 6 hrs by western blot analysis; format: cell-based
Procedure, shortened: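 KMS-11 cells treated for 6 h with compound at 6.0 µM, then lysed in NP-40 buffer containing orthovanadate and protease inhibitors. Phospho-FGFR3 detected by western blot with anti-phospho-Y724 antibody, using β-actin or α-tubulin as loading control. Result expressed as % inhibition of FGFR3 phosphorylation by densitometry.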

[8] = biological target: Fibroblast growth factor 2 (Homo sapiens, UniProt P09038); experiment: Binding affinity to FGF2 (unknown origin) by sensor chip immobilization based surface plasmon resonance analysis
Sequence of Fibroblast growth factor 2 (P09038 143-288 limits assumed): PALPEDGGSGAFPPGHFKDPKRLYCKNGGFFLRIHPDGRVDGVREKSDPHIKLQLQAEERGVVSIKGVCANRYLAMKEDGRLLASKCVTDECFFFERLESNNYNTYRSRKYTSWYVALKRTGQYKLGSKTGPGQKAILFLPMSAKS

[9] = tested on: OPM-2; experiment: Trapping activity at FGF in human OPM-2 cells assessed as inhibition of FGFR3 phosphorylation at 6 uM measured after 6 hrs by westernblot analysis; format: cell-based; procedure, shortened: as §2
[10] = biological target: T1, Estrogen receptor (Homo sapiens) (UniProt P03372); experiment: Displacement of [3H]estradiol from human full length recombinant ERalpha expressed in baculovirus-infected Sf9 cells at 5 uM incubated for 120 mins by radiometric scintillation counting analysis; procedure, shortened: as §1
T1 sequence (whole entry): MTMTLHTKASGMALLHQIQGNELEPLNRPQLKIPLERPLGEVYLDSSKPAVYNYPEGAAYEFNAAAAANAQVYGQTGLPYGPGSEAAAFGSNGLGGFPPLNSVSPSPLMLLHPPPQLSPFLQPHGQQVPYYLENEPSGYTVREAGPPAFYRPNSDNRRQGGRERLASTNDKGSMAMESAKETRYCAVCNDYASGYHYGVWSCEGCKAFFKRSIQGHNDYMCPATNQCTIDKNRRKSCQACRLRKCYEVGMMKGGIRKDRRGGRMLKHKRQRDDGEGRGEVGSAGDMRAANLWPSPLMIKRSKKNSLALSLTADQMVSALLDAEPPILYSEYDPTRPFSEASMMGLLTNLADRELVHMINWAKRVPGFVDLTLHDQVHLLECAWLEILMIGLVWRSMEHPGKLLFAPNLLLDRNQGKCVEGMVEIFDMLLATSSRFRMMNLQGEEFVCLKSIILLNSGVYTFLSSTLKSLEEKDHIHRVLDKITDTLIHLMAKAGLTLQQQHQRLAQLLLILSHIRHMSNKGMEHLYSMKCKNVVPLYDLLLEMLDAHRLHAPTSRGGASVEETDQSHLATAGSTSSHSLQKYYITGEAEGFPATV

[11] = biological target: T1, Estrogen receptor (Homo sapiens); experiment: Displacement of [3H]estradiol from human full length recombinant ERalpha expressed in baculovirus-infected Sf9 cells at 50 uM incubated for 120 mins by radiometric scintillation counting analysis; procedure, shortened: as §1
[12] = tested on: KMS-11; experiment: Antitumor activity against human KMS-11 cells xenografted in NOD-SCID mouse assessed as tumor growth inhibition at 7.5 mg/kg, ip administered every other day measured at day 17 post-tumor implantation by caliper analysis; format: functional, organism-based
Procedure, shortened: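 Female NOD/SCID mice, six to eight weeks old, injected s.c. with 5 × 10^6 KMS-11 cells in PBS. Once tumors were palpable (10 days), mice were randomized and given 7.5 mg/kg i.p. every other day, with DMSO as vehicle control; n = 5 per group. Tumor volume from caliper measurements, V = (D × d²)/2. Tumors excised and weighed at day 17.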

[13] = Total plasma concentration in NOD-SCID mouse at 7.5 mg/kg, ip measured after 90 mins by HPLC/MS/MS analysis; format: ADME, organism-based
Procedure, shortened: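 A single 7.5 mg/kg i.p. dose given to eight-week-old NOD/SCID mice (n = 4). Blood collected at 90 min. Plasma treated with acetonitrile containing internal standard (1:2) to precipitate protein, centrifuged, and the supernatant analyzed by C18 gradient HPLC-MS/MS in ESI-negative MRM mode. Calibration in spiked blank plasma, linear over 1–1000 nM, LOQ 1 nM. Values are mean ± SEM.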

[14] = tested on: RPMI-8226; experiment: Antiproliferative activity against human RPMI-8226 cells assessed as reduction in cell viability incubated for 48 hrs by propidium iodide staining-based flow cytometric analysis; format: functional; conditions: RPMI-8226, 48 h
Procedure, shortened: (§3)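 Myeloma cells kept at low passage in RPMI1640 with 10% heat-inactivated FBS and 2.0 mM glutamine, Mycoplasma-tested, authenticated. Exposed to increasing concentrations of test compound for 48 h. Viable cells counted as propidium iodide-negative by flow cytometry with absolute counts. IC50 = concentration halving proliferation; mean of at least 2 experiments in triplicate.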

[15] = tested on: U-266; experiment: Antiproliferative activity against human U-266 cells assessed as reduction in cell viability incubated for 48 hrs by propidium iodide staining-based flow cytometric analysis; format: functional; conditions: U-266, 48 h; procedure, shortened: as §3
[16] = tested on: OPM-2; experiment: Antiproliferative activity against human OPM-2 cells assessed as reduction in cell viability incubated for 48 hrs by propidium iodide staining-based flow cytometric analysis; format: functional; conditions: OPM-2, 48 h; procedure, shortened: as §3

Structure (SMILES): C[C@]12CC[C@H]3[C@@H](CC=C4C[C@@H](OC(=O)CN)CC[C@@]43C)[C@@H]1CC[C@@H]2[C@H](O)CC(O)(C(F)(F)F)C(F)(F)F
- Drug metabolism [1]: Metabolite_Detected
- inhibition [2]: 21.4%
- IC50 [3]: 2300 nM
- inhibition [4]: 71.3%
- Activity [5]: Active
- Activity [6]: Active
- inhibition [7]: 100%
- Kd [8]: 30 µM
- Activity [9]: Active
- inhibition [10]: 7.4%
- inhibition [11]: 50%
- Activity [12]: inactive
- concentration at 1.5 h [13]: 7.5 nM
- IC50 [14]: 7.3 µM
- IC50 [15]: 6.9 µM
- IC50 [16]: 7.3 µM
